According to ChEMBL document CHEMBL3045423, “Cynodontin: a fungal metabolite with antifungal properties” (J Agric Food Chem, 2003):
Converted amounts (≈) assume the structure as drawn. The source made the active and inactive calls. No cut-off for these calls is given here.

Experiments:
Lactuca sativa = assay: Phytotoxicity in Lactuca sativa (lettuce) assessed as seed germination at 250 mg/mL applied as seed dressings after 8 to 14 days (reference value: 90 +/- 5.3%); assay type: organism-based; conditions: in vivo
Brassica oleracea [1] = assay: Phytotoxicity in Brassica oleracea (broccoli) assessed as seed germination at 250 mg/mL applied as seed dressings after 8 to 14 days (reference value: […] +/- 4.2%); assay type: organism-based; conditions: in vivo
Capsicum annuum = assay: Phytotoxicity in Capsicum annuum (pepper) assessed as seed germination at 250 mg/mL applied as seed dressings after 8 to 14 days (reference value: 84.7 +/- 4.6%); assay type: organism-based; conditions: in vivo
Solanum melongena = assay: Phytotoxicity in Solanum melongena (eggplant) assessed as seed germination at 250 mg/mL applied as seed dressings after 8 to 14 days (reference value: 84.7 +/- 2.3%); assay type: organism-based; conditions: in vivo
Verticillium dahliae = assay: Antifungal activity against Verticillium dahliae assessed as mycelial growth inhibition after 4 to 8 days; assay type: functional; conditions: read-out: ED50 (the source's name)
Method in brief: (§1)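 Test substance added in acetone (solvent at most 0.8% in treated and control plates) to sterilized potato dextrose agar. Plates inoculated with 0.5 cm mycelial blocks and incubated in the dark at 25 °C for 4-8 days depending on species. Linear growth inhibition estimated from colony diameter.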

Sclerotinia minor = assay: Antifungal activity against Sclerotinia minor assessed as mycelial growth inhibition after 4 to 8 days; assay type: functional; conditions: read-out: ED50 (the source's name); method in brief: as §1
Sclerotinia sclerotiorum = assay: Antifungal activity against Sclerotinia sclerotiorum assessed as mycelial growth inhibition after 4 to 8 days; assay type: functional; conditions: read-out: ED50 (the source's name); method in brief: as §1
Botrytis cinerea [2] = assay: Antifungal activity against Botryotinia fuckeliana assessed as inhibition of conidia germination at 1 to 10 ug/mL after 5 hr by light adverse phase microscopic analysis; assay type: functional, organism-based
Method in brief: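 B. cinerea conidia (10^6/mL in water) applied as 0.2 mL droplets onto water-agar (agar plus deionized water) with or without test substance added in acetone. Incubated 5 h in the dark at 25 °C. Percent germination scored from 200 conidia per dish under light microscopy.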

Botrytis cinerea [3] = assay: Antifungal activity against Botryotinia fuckeliana assessed as mycelial growth inhibition after 4 to 8 days; assay type: functional; conditions: read-out: ED50 (the source's name); method in brief: as §1
Brassica oleracea [4] = assay: Phytotoxicity in Brassica oleracea (cabbage) assessed as seed germination at 250 mg/mL applied as seed dressings after 8 to 14 days (reference value: 90 +/- 5.3%); assay type: organism-based; conditions: in vivo
Cucumis sativus = assay: Phytotoxicity in Cucumis sativus (cucumber) assessed as seed germination at 250 mg/mL applied as seed dressings after 8 to 14 days (reference value: […] +/- 1.2%); assay type: organism-based; conditions: in vivo
Solanum lycopersicum = assay: Phytotoxicity in Solanum lycopersicum (tomato) assessed as seed germination at 250 mg/mL applied as seed dressings after 8 to 14 days (reference value: 94 +/- 2%); assay type: organism-based; conditions: in vivo
[5] = system: Brassica oleracea var. botrytis (cauliflower); assay: Phytotoxicity in Brassica oleracea var. botrytis assessed as seed germination at 250 mg/mL applied as seed dressings after 8 to 14 days (reference value: 97.3 +/- 1.2%); conditions: in vivo
Cucumis melo = assay: Phytotoxicity in Cucumis melo (muskmelon) assessed as seed germination at 250 mg/mL applied as seed dressings after 8 to 14 days (reference value: 90 +/- 2%); assay type: organism-based; conditions: in vivo

Row | Compound | Activity (Lactuca sativa) | Activity (Brassica oleracea [1]) | Activity (Capsicum annuum) | Activity (Solanum melongena) | EC50 (Verticillium dahliae) | EC50 (Sclerotinia minor) | EC50 (Sclerotinia sclerotiorum) | inhibition (Botrytis cinerea [2]) | EC50 (Botrytis cinerea [3]) | Activity (Brassica oleracea [4]) | Activity (Cucumis sativus) | Activity (Solanum lycopersicum) | Activity [5] | Activity (Cucumis melo)
1 | O=C1c2ccccc2C(=O)c2ccccc21 [ANTHRAQUINONE] | 88% | 87.3% | 85.3% | 82.7% | > 100 µg/mL | > 100 µg/mL | > 100 µg/mL | inactive | > 100 µg/mL | 88% |  |  |  | 
2 | Cc1cc(O)c2c(c1)C(=O)c1cccc(O)c1C2=O [CHRYSOPHANOL] |  |  |  |  | > 100 µg/mL | 74.1 µg/mL (≈ 292 µM) | > 100 µg/mL | inactive | > 100 µg/mL |  |  |  |  | 
3 | Cc1cc(O)c2c(c1)C(=O)c1cc(O)cc(O)c1C2=O [EMODIN] |  |  |  |  | > 100 µg/mL | 38.9 µg/mL (≈ 144 µM) | 66.5 µg/mL (≈ 246 µM) | inactive | 41.2 µg/mL (≈ 153 µM) |  |  |  |  | 
4 | Cc1cc(O)c2c(c1O)C(=O)c1c(O)ccc(O)c1C2=O [Cynodontin] | 96.7% | 88% | 84.7% | 82.7% | 11.5 µg/mL (≈ 40.3 µM) | 4.31 µg/mL (≈ 15.1 µM) | 5.52 µg/mL (≈ 19.3 µM) | inactive | 5.25 µg/mL (≈ 18.3 µM) | 89.3% | 94% | 95.3% | 96.7% | 90.7%
